Measured values published in ChEMBL document CHEMBL1150125, “Antiplasmodial activity of alkaloids from various strychnos species” (J Nat Prod, 2002).

Assays:
Plasmodium falciparum [1] = assay: Antiplasmodial activity against chloroquine-resistant Plasmodium falciparum FCB1-R/Colombia by [3H]hypoxanthine uptake; type: functional, organism-based
Procedure, shortened: (§1)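 Asexual erythrocytic stages kept in continuous culture (Trager and Jensen method). Each sample run as eight 4-fold dilutions, final 20 to 0.0012 µg/mL, in duplicate. IC50 and IC90 derived; number of independent experiments per value given separately.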

Plasmodium falciparum [2] = assay: Antiplasmodial activity against chloroquine-sensitive Plasmodium falciparum FCA 20/ Ghana by [3H]hypoxanthine uptake; type: functional, organism-based; procedure, shortened: as §1
Plasmodium falciparum [3] = assay: Antiplasmodial activity against chloroquine-resistant Plasmodium falciparum W2/Indochina by [3H]hypoxanthine uptake; type: functional, organism-based; procedure, shortened: as §1
HCT-116 = assay: Cytotoxicity against human HCT116 cells after 72 hrs by WST1 assay; type: cell-based; details: HCT-116, 72 h
Procedure, shortened: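 HCT-116 colon cancer cells were seeded at 5000 per well in medium containing the test drugs, with matched DMSO controls. After 72 h, WST-1 was added for 30 min at 37 °C. Absorbance was read against a cell-free medium plus WST-1 blank and expressed as percent of control. Two independent experiments were run, each in triplicate, and means ± SEM were calculated.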

[4] = Selectivity index, ratio of IC50 for human HCT116 cells to IC50 for chloroquine-resistant Plasmodium falciparum W2/Indochina; type: toxicity, cell-based, HCT-116; details: HCT116 cells versus Plasmodium falciparum W2/Indochina, read-out: Ratio IC50
Procedure, shortened: (§2)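 Selectivity index = IC50 in HCT-116 cells / IC50 in P. falciparum. Cell IC50: 5000 HCT-116 cells per well with drug, DMSO controls, 72 h incubation, then WST-1 for 30 min at 37 °C. Absorbance read against a cell-free blank and expressed as percent of control. Two independent experiments, each in triplicate, means ± SEM.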

[5] = Selectivity index, ratio of IC50 for human HCT116 cells to IC50 for chloroquine-sensitive Plasmodium falciparum FCA 20/ Ghana; type: toxicity, cell-based, HCT-116; details: HCT116 cells versus Plasmodium falciparum FCA 20/Ghana, read-out: Ratio IC50; procedure, shortened: as §2
[6] = Plasmodium falciparum, FCB1-R/Colombia
[7] = Plasmodium falciparum, FCA 20/ Ghana
[8] = Plasmodium falciparum, W2/Indochina

SMILES	IC50 (Plasmodium falciparum [1]; [6]) [µM]	IC90 (Plasmodium falciparum [1]; [6]) [µM]	IC50 (Plasmodium falciparum [2]; [7]) [µM]	IC90 (Plasmodium falciparum [2]; [7]) [µM]	IC50 (Plasmodium falciparum [3]; [8]) [µM]	IC90 (Plasmodium falciparum [3]; [8]) [µM]	IC50 (Plasmodium falciparum [3]) [µM]	IC50 (Plasmodium falciparum [1]) [µM]	IC90 (Plasmodium falciparum [1]) [µM]	IC90 (Plasmodium falciparum [2]) [µM]	IC50 (Plasmodium falciparum [2]) [µM]	IC90 (Plasmodium falciparum [3]) [µM]	IC50 (HCT-116) [µM]	selectivity ratio [4]	selectivity ratio [5]
c1ccc2c(c1)C[C@H]1C3Nc4ccccc4C3CCN1C2 (stereo not given in full)	12.9	47.4	11.3	42.2	18.3	89.5	–	–	–	–	–	–	–	–	–
C=C[C@H]1CN2CC[C@H]1C[C@H]2[C@H](O)c1ccnc2ccc(OC)cc12 [QUININE]	0.2	2.74	0.269	1.91	0.413	1.72	–	–	–	–	–	–	–	–	–
C=C1c2[nH]c3ccccc3c2CCN2C[C@@H](CC)CC[C@H]12 [EPINGOUNIENSINE]	16.3	49.7	7.8	26.9	15.8	52.8	–	–	–	–	–	–	–	–	–
C[C@@H]1CC[C@H]2[C@@H](C)C(=O)O[C@@H]3O[C@@]4(C)CC[C@@H]1[C@]32OO4 [ARTEMISININ]	0.005	0.013	–	–	0.002	0.017	–	–	–	–	–	–	–	–	–
CC1C2=CN3CCc4c([nH]c5ccc(O)cc45)C3CC2CC2NCCC3c4ccccc4N1C23 (stereo in doubt; 64) [JANUSSINE A]	15.9	28.3	9.55	30.9	–	27.6	12.7	–	–	–	–	–	–	–	–
C=CC1CN2CC[C@@]34c5cc(C(C)C6=CN7CC[C@]89c%10ccccc%10N[C@H]8[C@@H](CO)[C@H]6C[C@H]79)ccc5N[C@@H]3[C@@H](CO)[C@@H]1C[C@@H]24 (stereo in doubt; 67) [PANGANENSINE X]	–	–	10.4	–	–	78.7	17.4	13.5	43.7	68.2	–	–	–	–	–
C/C=C1/CN2CCc3c([nH]c4ccccc34)[C@@H]2C[C@@H]1C1=CN2c3ccccc3[C@]34CCN5C/C(=C/C)[C@H](C[C@H]53)[C@@H]([C@@H]1O)[C@H]24 [LONGICAUDATINE F]	11.7	33.4	7.7	26.7	9.58	28.1	–	–	–	–	–	–	–	–	–
C=C1c2[nH]c3ccccc3c2CCN2C[C@H](CC)CC[C@H]12 [NGOUNIENSINE]	17.8	62.8	26.8	71	20.2	70.1	–	–	–	–	–	–	–	–	–
CN1CCC2c3ccccc3N3C2[C@@H]1C[C@@H](C1=CCOC1=O)C[C@@H]3O (stereo not given in full) [AKAGERINE LACTONE]	27.5	55.2	17	60.7	25.9	53.3	–	–	–	–	–	–	–	–	–
C/C=C1/CN2CCc3c([nH]c4ccccc34)[C@@H]2C[C@@H]1C1CCC([C@H]2C[C@H]3c4[nH]c5ccccc5c4CCN3C/C2=C/C)C1 (stereo not given in full) [STRYCHNOFURANINE]	10.8	33.5	4.11	15	2.8	16	–	–	–	–	–	–	–	–	–
C=CC1CN2CC[C@@]34c5cc(C(C)C6=CN7CC[C@]89c%10ccccc%10N[C@H]8[C@@H](CO)[C@H]6C[C@H]79)ccc5N[C@@H]3[C@@H](CO)[C@@H]1C[C@@H]24 (stereo in doubt; 68) [PANGANENSINE X]	12.9	26.1	–	34.8	17	–	–	–	–	–	14.9	85.8	–	–	–
CCN(CC)CCCC(C)Nc1ccnc2cc(Cl)ccc12 (stereo not given) [CHLOROQUINE]	–	0.084	–	0.071	–	1.75	–	–	–	–	–	–	33.7	–	–
C/C=C1/CN2CC[C@]34c5ccccc5N5C(=O)C([C@H]6C[C@]78c9ccccc9N9C(=O)C=C[C@@H]([C@H]97)[C@H]7C[C@@H]8N6C/C7=C/C)=C[C@H]([C@H]53)[C@H]1C[C@H]24 [SUNGUCINE]	–	–	7.82	26.3	10.1	33.2	–	–	–	–	–	–	6.2	0.611	0.79
C/C=C1/CN2CC[C@@]34c5ccccc5N5C([C@H]6[C@@H]7N(C(C)=O)c8ccccc8[C@@]78CCN7C/C(=C/C)[C@@H]6C[C@H]78)OC=C([C@H]1C[C@H]23)[C@H]54 (stereo not given in full)	2.12	7.13	4.58	18.7	3.31	18.5	–	–	–	–	–	–	–	–	–
C[C@@H]1OC[C@H]2[C@@H]3C[C@H]4N(CC[C@]45c4ccccc4N[C@H]25)/C(=C/C2=CN4CC[C@]56c7ccccc7N[C@H]5[C@H](CO)[C@H]2C[C@H]46)[C@@H]31	5.27	12.7	9.77	17.7	> 20	–	–	–	–	–	–	–	–	–	–
C/C=C1\CN2CCC3c4ccccc4NC3[C@@H]2C[C@@H]1CC1=NCCc2c1[nH]c1ccccc21 (stereo not given in full) [DIHYDROUSAMBARENSINE]	–	–	0.857	2.49	0.032	4.68	–	–	–	–	–	–	12	375	14
C=C[C@H]1CN2CCc3c([nH]c4ccccc34)[C@@H]2C[C@@H]1C[C@H]1c2[nH]c3ccccc3c2CCN1C [USAMBARINE]	–	–	2.5	9.21	2.36	7.29	–	–	–	–	–	–	–	–	–
C/C=C1/CN2CCc3c([nH]c4ccccc34)[C@@H]2C[C@@H]1Cc1nccc2c1[nH]c1ccccc12 [USAMBARENSINE]	–	–	–	4.41	0.594	4.83	–	–	–	–	–	–	–	–	–
CC1C2=CN3CCc4c([nH]c5ccc(O)cc45)C3CC2CC2NCCC3c4ccccc4N1C23 (stereo in doubt; 65) [JANUSSINE A]	–	–	–	–	–	–	4.75	17	33.1	34.9	12.6	27.8	–	–	–
C/C=C1\CN2CC[C@]34c5ccccc5N5[C@@H]6O[C@H]([C@H]([C@H]53)[C@H]1C[C@H]24)N1c2ccccc2[C@]23CCN4C/C(=C/C)[C@H](C[C@H]42)[C@H]6[C@H]13 (stereo in doubt; 53) [MATOPENSINE]	–	–	–	–	–	–	8.66	4.67	24.8	73.3	13.2	86.7	–	–	–
C/C=C1/CN2CCc3c([nH]c4ccccc34)[C@@H]2C[C@@H]1C1=CN2c3ccccc3[C@]34CCN5C/C(=C/CO)[C@H](C[C@H]53)[C@@H]([C@@H]1O)[C@H]24 [TETRADEHYDROLONGICAUDATINE Y]	–	–	1.24	7.97	0.958	12.1	–	–	–	–	–	–	–	–	–
C/C=C1/CN2[C@@H](C3=C[C@@H]4[C@@H]5N(C3=O)c3ccccc3[C@@]53CCN5C/C(=C/C)[C@@H]4C[C@H]53)C[C@@]34c5ccccc5N5C(=O)CC=C([C@H]1C[C@H]23)[C@H]54 [ISOSUNGUCINE]	–	–	1.32	7.06	0.265	1.72	–	–	–	–	–	–	–	–	–
